Reference: ChEMBL document CHEMBL3352594 (J Med Chem, 2014)
Calls of active or inactive are those of the source. The rule behind the calls is not given here.

Tests used:
Macrophage [1] = test: Inhibition of LPS-induced NO production in C57BL/6 mouse macrophages preincubated with compound for 1 hr before LPS challenge measured after 24 hrs by Griess method; type: functional, cell-based; details: C57BL/6, Macrophage
Method in brief: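 Peritoneal macrophages harvested from male C57BL/6J mice 3 days after ip thioglycollate; 1 × 10^5 cells/well in RPMI-1640 + 5% newborn calf serum, nonadherent cells removed after 2 h. Compounds added 1 h before LPS 1 μg/mL; 24 h later supernatant nitrite read by Griess reagent at 570 nm against a nitrite standard curve. IC50 from ≥2 experiments in triplicate; selectivity index = cytotoxicity IC50 / NO-inhibition IC50.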

[2] = Cytotoxicity against C57BL/6 mouse macrophages after 24 hrs by MTT assay; type: cell-based; details: C57BL/6, Macrophage
Method in brief: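 Thioglycollate-elicited peritoneal macrophages from male C57BL/6 mice, 1 × 10^5 cells/well, adhered 2 h, then exposed to compounds 24 h. Washed, MTT (5 mg/mL in PBS) added 4 h at 37 °C, formazan dissolved in DMSO, absorbance 570 nm.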

Macrophage [3] = test: Selectivity index, ratio of IC50 for C57BL/6 mouse macrophages to IC50 for LPS-induced NO production in C57BL/6 mouse macrophages
Macrophage [4] = test: Inhibition of intrinsic NO production in C57BL/6 mouse macrophages at 10 uM measured after 24 hrs by Griess method; type: functional, cell-based
Method in brief: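 Unstimulated peritoneal macrophages (no LPS) cultured 2 h, then exposed to compound at 10 μM for 24 h. Supernatant nitrite measured by Griess assay at 570 nm against a standard curve; untreated, vehicle and LPS (1 μg/mL) wells as controls. Three independent experiments, mean ± SEM.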

Mus musculus [5] = test: Antiinflammatory activity in specific pathogen-free COPD-like lung inflammation BALB/c mouse model assessed as inhibition of IL-8 level at 2 umol/kg/day, po for 35 days measured 24 hrs post last dose relative to vehicle-treated control; type: functional
Method in brief: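 SPF male BALB/c mice (18−20 g) exposed to cigarette smoke 5 min twice daily (days 2–13, 15–35) plus 20 μg LPS in 30 μL saline (days 1, 14). Oral drug 2 μmol/kg daily for 35 days, 1 h before exposure. Killed ~24 h after last dose; lungs lavaged 3× with 0.8 mL ice-cold saline; IL-8 in BAL supernatant by ELISA; n = 8−11, mean ± SEM.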

Mus musculus [6] = test: Antiinflammatory activity in Kunming mouse assessed as inhibition of croton oil-induced ear edema at 5 umol/kg, po administered before challenge relative to vehicle-treated control; type: functional
Method in brief: (§1)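 Male Kunming mice; croton oil applied topically to left ear at 0.4 mg/ear. Test agent or equal-volume vehicle given 1 h before (po 5, 10, 20 μmol/kg; sc 77, 154, 308 μmol/kg). Euthanized under pentobarbital 4 h after croton oil; 8 mm ear punches weighed, left minus right weight = edema; inhibition vs vehicle group. n = 10 (po) or 8–9 (sc); mean ± SEM.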

Mus musculus [7] = test: Antiinflammatory activity in Kunming mouse assessed as inhibition of croton oil-induced ear edema at 20 umol/kg, po administered before challenge relative to vehicle-treated control; type: functional; method in brief: as §1
Mus musculus [8] = test: Antiinflammatory activity in Kunming mouse assessed as inhibition of croton oil-induced ear edema at 10 umol/kg, po administered before challenge relative to vehicle-treated control; type: functional; method in brief: as §1
Macrophage [9] = test: Inhibition of LPS-induced iNOS expression in C57BL/6 mouse macrophages preincubated at 1 uM for 1 hr before LPS challenge measured after 24 hrs by immunoblotting; type: functional, cell-based
Method in brief: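 Male C57BL/6 peritoneal macrophages pretreated 1 h with compound at 1 μM, then LPS 1 μg/mL for 24 h. Lysates resolved on 10% SDS-PAGE and transferred to PVDF; blots probed with rabbit anti-iNOS and anti-β-actin (1:1000, overnight 4 °C), visualized by ECL. iNOS/β-actin ratio from densitometry; three independent experiments, mean ± SEM.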

Mus musculus [10] = test: Antiinflammatory activity in specific pathogen-free COPD-like lung inflammation BALB/c mouse model assessed as inhibition of TNFalpha level at 2 umol/kg/day, po for 35 days measured 24 hrs post last dose relative to vehicle-treated control; type: functional, organism-based
Method in brief: (§2)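 Male SPF BALB/c mice (18−20 g) exposed to cigarette smoke 5 min twice daily on days 2−13 and 15−35, with 20 μg LPS in 30 μL saline on days 1 and 14. Dosed orally 1 h before first exposure, daily for 35 days. Lungs lavaged 3× with 0.8 mL ice-cold saline about 24 h after last dose. Supernatant cytokines measured by ELISA. n = 8−11, mean ± SEM, Student's t test.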

Mus musculus [11] = test: Antiinflammatory activity in Kunming mouse assessed as inhibition of croton oil-induced ear edema at 308 umol/kg, sc administered before challenge relative to vehicle-treated control; type: functional; method in brief: as §1
[12] = Toxicity in Kunming mouse administered orally as single dose measured over 14 days; type: organism-based; details: in vivo, po
Method in brief: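 SPF Kunming mice, half male and half female, fasted 16 h with water allowed, then weighed and randomized at 10/group. Single gavage dose (0.1 mL/10 g) at various doses, with solvent-only controls. Survival monitored for 14 days.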

Mus musculus [13] = test: Antiinflammatory activity in specific pathogen-free COPD-like lung inflammation BALB/c mouse model assessed as inhibition of eosinophils at 2 umol/kg/day, po for 35 days measured 24 hrs post last dose relative to vehicle-treated control; type: functional, organism-based
Method in brief: (§3)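 Male SPF BALB/c mice (18−20 g) given cigarette smoke 5 min twice daily (days 2−13, 15−35) plus LPS 20 μg in 30 μL saline on days 1 and 14. Oral dosing 1 h before first exposure, daily for 35 days. BAL (3 × 0.8 mL ice-cold saline) collected about 24 h after final dose. Centrifuged pellet resuspended in 200 μL PBS and counted by hemocytometer for differential cells.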

Mus musculus [14] = test: Antiinflammatory activity in Kunming mouse assessed as inhibition of croton oil-induced ear edema at 77 umol/kg, sc administered before challenge relative to vehicle-treated control; type: functional; method in brief: as §1
Mus musculus [15] = test: Antiinflammatory activity in specific pathogen-free COPD-like lung inflammation BALB/c mouse model assessed as inhibition of IL-1beta level at 2 umol/kg/day, po for 35 days measured 24 hrs post last dose relative to vehicle-treated control; type: functional, organism-based; method in brief: as §2
Mus musculus [16] = test: Antiinflammatory activity in specific pathogen-free COPD-like lung inflammation BALB/c mouse model assessed as inhibition of white blood cells at 2 umol/kg/day, po for 35 days measured 24 hrs post last dose relative to vehicle-treated control; type: functional, organism-based; method in brief: as §3
Mus musculus [17] = test: Antiinflammatory activity in Kunming mouse assessed as inhibition of croton oil-induced ear edema at 154 umol/kg, sc administered before challenge relative to vehicle-treated control; type: functional; method in brief: as §1
Mus musculus [18] = test: Antiinflammatory activity in specific pathogen-free COPD-like lung inflammation BALB/c mouse model assessed as inhibition of IL-6 level at 2 umol/kg/day, po for 35 days measured 24 hrs post last dose relative to vehicle-treated control; type: functional, organism-based; method in brief: as §2
Mus musculus [19] = test: Antiinflammatory activity in specific pathogen-free COPD-like lung inflammation BALB/c mouse model assessed as inhibition of neutrophils at 2 umol/kg/day, po for 35 days measured 24 hrs post last dose relative to vehicle-treated control; type: functional; method in brief: as §3

SMILES | IC50 (Macrophage [1]) | IC50 [2] | Ratio IC50 (Macrophage [3]) | inhibition (Macrophage [4]) | inhibition (Macrophage [9]) | other results
COC(=O)[C@]12OC[C@]34[C@H]([C@@H](O)[C@@H]1O)[C@@]1(C)CC(=O)C(O)=C(C)[C@@H]1C[C@H]3OC(=O)[C@H](OC(=O)C=C(C)C)[C@@H]24 [BRUSATOL] | 50 nM | 140 nM |  |  |  | inhibition in vivo at 2 µmol/kg (Mus musculus [5]): 46%; inhibition in vivo at 5 µmol/kg (Mus musculus [6]): 24.3%; inhibition in vivo at 20 µmol/kg (Mus musculus [7]): 46.8%; inhibition in vivo at 10 µmol/kg (Mus musculus [8]): 27.1%
COC(=O)[C@]12OC[C@]34[C@H]([C@@H](O)[C@@H]1O)[C@@]1(C)CC(=O)C(OCc5ccc(OCc6c(-c7ccccc7)no[n+]6[O-])cc5)=C(C)[C@@H]1C[C@H]3OC(=O)[C@H](OC(=O)C=C(C)C)[C@@H]24 | 2100 nM | > 10000 nM | >4.7 |  |  | 
CC(C)=CC(=O)O[C@H]1C(=O)O[C@@H]2C[C@H]3C(C)=C(O)C(=O)C[C@]3(C)[C@H]3[C@@H](O)[C@H](O)[C@]4(C(=O)O)OC[C@]32[C@@H]14 | > 10000 nM | > 10000 nM |  | Active | Active | 
CC(C)=CC(=O)O[C@H]1C(=O)O[C@@H]2C[C@H]3C(C)=C(O)C(=O)C[C@]3(C)[C@H]3[C@@H](O)[C@H](O)[C@]4(C(=O)OCCCCOc5no[n+]([O-])c5S(=O)(=O)c5ccccc5)OC[C@]32[C@@H]14 | 1100 nM | 3000 nM | 2.7 |  |  | 
CC(C)=CC(=O)O[C@H]1C(=O)O[C@@H]2C[C@H]3C(C)=C(OC(=O)CCC(=O)OCCCCOc4no[n+]([O-])c4S(=O)(=O)c4ccccc4)C(=O)C[C@]3(C)[C@H]3[C@@H](O)[C@H](OC(=O)CCC(=O)OCCCCOc4no[n+]([O-])c4S(=O)(=O)c4ccccc4)[C@]4(C(=O)O)OC[C@]32[C@@H]14 | 67 nM | > 10000 nM | >149 | inactive | Active | inhibition (Mus musculus [10]): Active; inhibition in vivo at 2 µmol/kg (Mus musculus [5]): 48%; inhibition in vivo at 308 µmol/kg (Mus musculus [11]): 76.5%; LD50 at 336 h [12]: > 3850 µmol/kg; inhibition (Mus musculus [13]): Active; inhibition in vivo at 77 µmol/kg (Mus musculus [14]): 31.4%; inhibition in vivo at 5 µmol/kg (Mus musculus [6]): 0.9%; inhibition in vivo at 20 µmol/kg (Mus musculus [7]): 7.8%; inhibition (Mus musculus [15]): Active; inhibition (Mus musculus [16]): Active; inhibition in vivo at 154 µmol/kg (Mus musculus [17]): 61%; inhibition in vivo at 10 µmol/kg (Mus musculus [8]): 6.4%; inhibition (Mus musculus [18]): Active
COC(=O)[C@]12OC[C@]34[C@H]([C@@H](O)[C@@H]1O)[C@@]1(C)CC(=O)C(O)=C(C)[C@@H]1C[C@H]3OC(=O)[C@H](OC(=O)CCC(=O)OCc1ccc(OCc3c(-c5ccccc5)no[n+]3[O-])cc1)[C@@H]24 | 380 nM | 820 nM | 2.2 |  |  | 
COC(=O)[C@]12OC[C@]34[C@H]([C@@H](O)[C@@H]1O)[C@@]1(C)CC(=O)C(OC(=O)c5ccccc5C(=O)OCCCCOc5no[n+]([O-])c5S(=O)(=O)c5ccccc5)=C(C)[C@@H]1C[C@H]3OC(=O)[C@H](OC(=O)C=C(C)C)[C@@H]24 | 690 nM | 1300 nM | 1.9 |  |  | 
COC(=O)[C@]12OC[C@]34[C@H]([C@@H](O)[C@@H]1O)[C@@]1(C)CC(=O)C(OC(=O)CCC(=O)OCCCCOc5no[n+]([O-])c5S(=O)(=O)c5ccccc5)=C(C)[C@@H]1C[C@H]3OC(=O)[C@H](OC(=O)C=C(C)C)[C@@H]24 | 89 nM | 790 nM | 8.9 | inactive |  | inhibition (Mus musculus [10]): Active; inhibition in vivo at 2 µmol/kg (Mus musculus [19]): 85%; LD50 at 336 h [12]: 41.1 µmol/kg; inhibition (Mus musculus [13]): Active; inhibition in vivo at 5 µmol/kg (Mus musculus [6]): 29.4%; inhibition in vivo at 20 µmol/kg (Mus musculus [7]): 53.9%; inhibition (Mus musculus [15]): Active; inhibition (Mus musculus [16]): Active; inhibition in vivo at 10 µmol/kg (Mus musculus [8]): 39.9%; inhibition (Mus musculus [18]): Active

The next lines start with results.

IC50 (Macrophage [1]) | SMILES | IC50 [2] | Ratio IC50 (Macrophage [3]) | inhibition (Macrophage [4]) | inhibition (Macrophage [9]) | other results
47 nM | COC(=O)[C@]12OC[C@]34[C@H]([C@@H](O)[C@@H]1O)[C@@]1(C)CC(=O)C(OC(=O)CCC(=O)OCc5ccc(OCc6c(-c7ccccc7)no[n+]6[O-])cc5)=C(C)[C@@H]1C[C@H]3OC(=O)[C@H](OC(=O)C=C(C)C)[C@@H]24 | 150 nM | 3.2 | Active |  | 
210 nM | COC(=O)[C@]12OC[C@]34[C@H]([C@@H](O)[C@@H]1O)[C@@]1(C)CC(=O)C(O)=C(C)[C@@H]1C[C@H]3OC(=O)[C@H](OC(=O)CCC(=O)OCCCCOc1no[n+]([O-])c1S(=O)(=O)c1ccccc1)[C@@H]24 | 1200 nM | 5.7 |  |  | 
1300 nM | CC(C)=CC(=O)O[C@H]1C(=O)O[C@@H]2C[C@H]3C(C)=C(OC(=O)CCC(=O)OCCCCOc4no[n+]([O-])c4S(=O)(=O)c4ccccc4)C(=O)C[C@]3(C)[C@H]3[C@@H](O)[C@H](O)[C@]4(C(=O)O)OC[C@]32[C@@H]14 | > 10000 nM | >7.6 | inactive | Active | 
11000 nM | CC(C)=CC(=O)O[C@H]1C(=O)O[C@@H]2C[C@H]3C(C)=C(O)C(=O)C[C@]3(C)[C@H]3[C@@H](O)[C@H](OC(=O)CCC(=O)OCCCCOc4no[n+]([O-])c4S(=O)(=O)c4ccccc4)[C@]4(C(=O)O)OC[C@]32[C@@H]14 | > 10000 nM |  | inactive | Active | 
2200 nM | CC(C)=CC(=O)O[C@H]1C(=O)O[C@@H]2C[C@H]3C(C)=C(O)C(=O)C[C@]3(C)[C@H]3[C@@H](O)[C@H](O)[C@]4(C(=O)OCc5ccc(OCc6c(-c7ccccc7)no[n+]6[O-])cc5)OC[C@]32[C@@H]14 | 3900 nM | 1.8 |  |  | 
